Published values collected from several papers.
Protocols differ between the studies behind these lines. In brackets after ≈: the same amount, converted by molar mass.

Structure (SMILES) | target or system | assay | test system | setting | quantity | value
O=C(CCCCCCCCCCOc1ccccc1)NP(=O)(O)O | Bacillus subtilis | microbial growth | ATCC23857 | – | MIC | > 200 µg/mL
COc1ccc(/C=C\c2cc(OC)c(OC)c(OC)c2)cc1 | – | tubulin polymerisation, inhibitor, absorbance | – | – | IC50 | 1100 nM
Cc1ncc([N+](=O)[O-])n1CCO | Clostridium perfringens | microbial growth | – | – | MIC50 | 0.5 µg/mL (≈ 2.92 µM)
Cc1cccc(-n2ncc(Cl)c(Cl)c2=O)c1 | HCC827 | cell growth or viability, resazurin | – | 96 h | IC50 | 90 nM
CCCCCCCC(=O)NP(=O)(O)O | Bacillus subtilis | microbial growth | ATCC23857 | – | MIC | > 200 µg/mL
O=[N+]([O-])c1ccc(C2=[N+]([O-])c3ccccc3N3CCN=C23)cc1 | Clostridium perfringens | microbial growth | – | – | MIC50 | ≤ 0.06 µg/mL
OC(Cn1cncn1)(Cn1cncn1)c1ccc(F)cc1F | Cryptococcus neoformans | microbial growth, broth dilution | – | – | MIC | 3.12 µg/mL (≈ 10.2 µM)
O=C1CCc2ccc(O)c(c2)Oc2ccc(cc2)[C@H]2O[C@@H]2CO1 | – | tubulin polymerisation, inhibitor | – | – | IC50 | > 40000 nM
N.N.[Cl][Pt][Cl] | HCC827 | cell growth or viability, MTT | – | 72 h | IC50 | 3000 nM
CN1C[C@H](C(=O)N[C@]2(C)O[C@@]3(O)[C@@H]4CCCN4C(=O)[C@H](Cc4ccccc4)N3C2=O)C=C2c3cccc4[nH]cc(c34)C[C@H]21 | WI-38 | cell growth or viability, MTT | – | 72 h | EC50 | 57000 nM
Cc1cc(N(CCO)CCO)ccc1C=O | CAKI-1 | cell growth or viability | – | – | IC50 | > 10 µg/mL
O=C1CCc2ccc(O)c(c2)Oc2ccc(cc2)/C=C\CO1 | – | tubulin polymerisation, inhibitor | – | – | IC50 | > 40000 nM
CN[C@@H]1[C@H](O)[C@H](NC)[C@H]2O[C@@]3(O)C(=O)C[C@@H](C)O[C@H]3O[C@@H]2[C@H]1O | Proteus vulgaris | microbial growth, broth dilution | ATCC33420 | – | MIC | 50 µg/mL (≈ 150 µM)
